In ChEMBL document CHEMBL1151428, “Capability of 11 antipneumococcal antibiotics to select for resistance by multistep and single-step methodologies” (2007):
In brackets after ≈: the same amount, converted by molar mass.

Columns and labels:
Format in all cases: functional
Streptococcus pneumoniae [1] = assay: Antimicrobial activity against drug-resistant Streptococcus pneumoniae isolate 24 after 50 passages with moxifloxacin measured after 10 antibiotic-free subculture by multi-step resistance selection technique
Procedure, shortened: (§1)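 Mutants selected by daily broth passage in subinhibitory drug in cation-adjusted Mueller-Hinton broth with 5% lysed horse blood. Stability was tested by 10 daily passages on blood agar without antibiotic, then macrodilution MIC.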

Streptococcus pneumoniae [2] = assay: Antimicrobial activity against drug-resistant Streptococcus pneumoniae isolate 24 after 14 passages with Telithromycin measured after 10 antibiotic-free subculture by multi-step resistance selection technique; procedure, shortened: as §1
Streptococcus pneumoniae [3] = assay: Antimicrobial activity against drug-resistant Streptococcus pneumoniae isolate 24 by NCCLS M7-A7 method
Streptococcus pneumoniae [4] = assay: Antimicrobial activity against drug-resistant Streptococcus pneumoniae isolate 1635 after 49 passages with clarithromycin measured after 10 antibiotic-free subculture by multi-step resistance selection technique
Streptococcus pneumoniae [5] = assay: Antimicrobial activity against drug-resistant Streptococcus pneumoniae isolate 1635 after 14 passages with azithromycin measured after 10 antibiotic-free subculture by multi-step resistance selection technique; procedure, shortened: as §1
Streptococcus pneumoniae [6] = assay: Antimicrobial activity against drug-resistant Streptococcus pneumoniae isolate 1635 after 49 passages by multi-step resistance selection technique
Procedure, shortened: (§2)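 Daily serial passage in subinhibitory drug levels in 1 ml cation-adjusted Mueller-Hinton broth with 5% lysed horse blood; fresh broth for tigecycline. Each day, 10 μl were taken from the tube one to two dilutions below the MIC whose turbidity matched the growth control, and used to set the next MIC. […] MIC by macrodilution.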

Streptococcus pneumoniae [7] = assay: Antimicrobial activity against drug-resistant Streptococcus pneumoniae isolate 1635 by NCCLS M7-A7 method
Streptococcus pneumoniae [8] = assay: Antimicrobial activity against drug-resistant Streptococcus pneumoniae isolate 3243 after 20 passages with moxifloxacin measured after 10 antibiotic-free subculture by multi-step resistance selection technique; procedure, shortened: as §1
Streptococcus pneumoniae [9] = assay: Antimicrobial activity against drug-resistant Streptococcus pneumoniae isolate 3243 after 41 passages with clarithromycin measured after 10 antibiotic-free subculture by multi-step resistance selection technique
Streptococcus pneumoniae [10] = assay: Antimicrobial activity against drug-resistant Streptococcus pneumoniae isolate 3243 after 33 passages with azithromycin measured after 10 antibiotic-free subculture by multi-step resistance selection technique; procedure, shortened: as §1
Streptococcus pneumoniae [11] = assay: Antimicrobial activity against drug-resistant Streptococcus pneumoniae isolate 3243 after 29 passages with Telithromycin measured after 10 antibiotic-free subculture by multi-step resistance selection technique; procedure, shortened: as §1
Streptococcus pneumoniae [12] = assay: Antimicrobial activity against drug-resistant Streptococcus pneumoniae isolate 3243 after 41 passages by multi-step resistance selection technique; procedure, shortened: as §2
Streptococcus pneumoniae [13] = assay: Antimicrobial activity against drug-resistant Streptococcus pneumoniae isolate 3243 by NCCLS M7-A7 method
Streptococcus pneumoniae [14] = assay: Antimicrobial activity against drug-resistant Streptococcus pneumoniae isolate 3676 after 50 passages with moxifloxacin measured after 10 antibiotic-free subculture by multi-step resistance selection technique
Streptococcus pneumoniae [15] = assay: Antimicrobial activity against drug-resistant Streptococcus pneumoniae isolate 3274 after 48 passages with Telithromycin measured after 10 antibiotic-free subculture by multi-step resistance selection technique; procedure, shortened: as §1
Streptococcus pneumoniae [16] = assay: Antimicrobial activity against drug-resistant Streptococcus pneumoniae isolate 3274 after 50 passages by multi-step resistance selection technique
Procedure, shortened: (§3)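 Daily serial passage in subinhibitory drug levels in 1 ml cation-adjusted Mueller-Hinton broth with 5% lysed horse blood; fresh broth for tigecycline. Each day, 10 μl were taken from the tube one to two dilutions below the MIC whose turbidity matched the growth control, and used to set the next MIC. MIC by macrodilution.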

Streptococcus pneumoniae [17] = assay: Antimicrobial activity against drug-resistant Streptococcus pneumoniae isolate 3274 by NCCLS M7-A7 method
Streptococcus pneumoniae [18] = assay: Antimicrobial activity against drug-resistant Streptococcus pneumoniae isolate 2527 after 14 passages with gemifloxacin measured after 10 antibiotic-free subculture by multi-step resistance selection technique; procedure, shortened: as §1
Streptococcus pneumoniae [19] = assay: Antimicrobial activity against drug-resistant Streptococcus pneumoniae isolate 2527 after 20 passages with azithromycin measured after 10 antibiotic-free subculture by multi-step resistance selection technique; procedure, shortened: as §1
Streptococcus pneumoniae [20] = assay: Antimicrobial activity against drug-resistant Streptococcus pneumoniae isolate 2527 by NCCLS M7-A7 method
Streptococcus pneumoniae [21] = assay: Antimicrobial activity against drug-resistant Streptococcus pneumoniae isolate 2527 after 50 passages by multi-step resistance selection technique; procedure, shortened: as §2
Streptococcus pneumoniae [22] = assay: Antimicrobial activity against drug-resistant Streptococcus pneumoniae isolate 3665 by NCCLS M7-A7 method
Streptococcus pneumoniae [23] = assay: Antimicrobial activity against drug-resistant Streptococcus pneumoniae isolate 1077 after 49 passages with clindamycin measured after 10 antibiotic-free subculture by multi-step resistance selection technique
Streptococcus pneumoniae [24] = assay: Antimicrobial activity against drug-resistant Streptococcus pneumoniae isolate 1077 after 29 passages with azithromycin measured after 10 antibiotic-free subculture by multi-step resistance selection technique; procedure, shortened: as §1
Streptococcus pneumoniae [25] = assay: Antimicrobial activity against drug-resistant Streptococcus pneumoniae isolate 1077 after 15 passages with Telithromycin measured after 10 antibiotic-free subculture by multi-step resistance selection technique; procedure, shortened: as §1
Streptococcus pneumoniae [26] = assay: Antimicrobial activity against drug-resistant Streptococcus pneumoniae isolate 1077 after 50 passages by multi-step resistance selection technique; procedure, shortened: as §3
Streptococcus pneumoniae [27] = assay: Antimicrobial activity against drug-resistant Streptococcus pneumoniae isolate 1077 by NCCLS M7-A7 method
Streptococcus pneumoniae [28] = assay: Antimicrobial activity against drug-resistant Streptococcus pneumoniae isolate 1076 after 35 passages with moxifloxacin measured after 10 antibiotic-free subculture by multi-step resistance selection technique; procedure, shortened: as §1
Streptococcus pneumoniae [29] = assay: Antimicrobial activity against drug-resistant Streptococcus pneumoniae isolate 1076 after 14 passages with Telithromycin measured after 10 antibiotic-free subculture by multi-step resistance selection technique; procedure, shortened: as §1
Streptococcus pneumoniae [30] = assay: Antimicrobial activity against drug-resistant Streptococcus pneumoniae isolate 1076 by NCCLS M7-A7 method
Streptococcus pneumoniae [31] = assay: Antimicrobial activity against drug-resistant Streptococcus pneumoniae isolate 3009 after 19 passages with moxifloxacin measured after 10 antibiotic-free subculture by multi-step resistance selection technique; procedure, shortened: as §1
Streptococcus pneumoniae [32] = assay: Antimicrobial activity against drug-resistant Streptococcus pneumoniae isolate 3009 after 18 passages with levofloxacin measured after 10 antibiotic-free subculture by multi-step resistance selection technique; procedure, shortened: as §1
Streptococcus pneumoniae [33] = assay: Antimicrobial activity against drug-resistant Streptococcus pneumoniae isolate 3009 after 21 passages with gemifloxacin measured after 10 antibiotic-free subculture by multi-step resistance selection technique; procedure, shortened: as §1
Streptococcus pneumoniae [34] = assay: Antimicrobial activity against drug-resistant Streptococcus pneumoniae isolate 3009 after 25 passages with clarithromycin measured after 10 antibiotic-free subculture by multi-step resistance selection technique
Streptococcus pneumoniae [35] = assay: Antimicrobial activity against drug-resistant Streptococcus pneumoniae isolate 3009 after 25 passages by multi-step resistance selection technique; procedure, shortened: as §2
Streptococcus pneumoniae [36] = assay: Antimicrobial activity against drug-resistant Streptococcus pneumoniae isolate 3009 by NCCLS M7-A7 method
Streptococcus pneumoniae [37] = assay: Antimicrobial activity against drug-resistant Streptococcus pneumoniae isolate 1635 after 14 passages with clindamycin measured after 10 antibiotic-free subculture by multi-step resistance selection technique
Streptococcus pneumoniae [38] = assay: Antimicrobial activity against drug-resistant Streptococcus pneumoniae isolate 37 by NCCLS M7-A7 method
Streptococcus pneumoniae [39] = assay: Antimicrobial activity against drug-resistant Streptococcus pneumoniae isolate 37 after 14 passages with Telithromycin measured after 10 antibiotic-free subculture by multi-step resistance selection technique
Streptococcus pneumoniae [40] = assay: Antimicrobial activity against drug-resistant Streptococcus pneumoniae isolate 3413 by NCCLS M7-A7 method
Streptococcus pneumoniae [41] = assay: Antimicrobial activity against drug-resistant Streptococcus pneumoniae isolate 3413 after 50 passages by multi-step resistance selection technique; procedure, shortened: as §3
Streptococcus pneumoniae [42] = assay: Antimicrobial activity against drug-resistant Streptococcus pneumoniae isolate 3413 after 30 passages with Telithromycin measured after 10 antibiotic-free subculture by multi-step resistance selection technique; procedure, shortened: as §1
Streptococcus pneumoniae [43] = assay: Antimicrobial activity against drug-resistant Streptococcus pneumoniae isolate 3676 after 44 passages with clarithromycin measured after 10 antibiotic-free subculture by multi-step resistance selection technique
Streptococcus pneumoniae [44] = assay: Antimicrobial activity against drug-resistant Streptococcus pneumoniae isolate 3676 after 14 passages with Telithromycin measured after 10 antibiotic-free subculture by multi-step resistance selection technique
Streptococcus pneumoniae [45] = assay: Antimicrobial activity against drug-resistant Streptococcus pneumoniae isolate 3676 after 44 passages by multi-step resistance selection technique
Procedure, shortened: (§4)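 Daily serial passage in broth at subinhibitory drug levels: 1 ml cation-adjusted Mueller-Hinton broth with 5% lysed horse blood; fresh broth for tigecycline. Each day 10 μl inoculum taken from the tube one to two dilutions below MIC matching growth-control turbidity, used to set next MIC. Continued until ≥8-fold MIC rise, minimum 14, maximum 50 passages; MIC read by macrodilution.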

Streptococcus pneumoniae [46] = assay: Antimicrobial activity against drug-resistant Streptococcus pneumoniae isolate 3676 by NCCLS M7-A7 method
Streptococcus pneumoniae [47] = assay: Antimicrobial activity against drug-resistant Streptococcus pneumoniae isolate 3665 after 38 passages with moxifloxacin measured after 10 antibiotic-free subculture by multi-step resistance selection technique
Streptococcus pneumoniae [48] = assay: Antimicrobial activity against drug-resistant Streptococcus pneumoniae isolate 3665 after 26 passages with clarithromycin measured after 10 antibiotic-free subculture by multi-step resistance selection technique
Streptococcus pneumoniae [49] = assay: Antimicrobial activity against drug-resistant Streptococcus pneumoniae isolate 3665 after 14 passages with Telithromycin measured after 10 antibiotic-free subculture by multi-step resistance selection technique
Streptococcus pneumoniae [50] = assay: Antimicrobial activity against drug-resistant Streptococcus pneumoniae isolate 3665 after 26 passages by multi-step resistance selection technique; procedure, shortened: as §4

CC[C@H]1OC(=O)[C@H](C)[C@@H](O[C@H]2C[C@@](C)(OC)[C@@H](O)[C@H](C)O2)[C@H](C)[C@@H](O[C@@H]2O[C@H](C)C[C@H](N(C)C)[C@H]2O)[C@](C)(OC)C[C@@H](C)C(=O)[C@H](C)[C@@H](O)[C@]1(C)O [CLARITHROMYCIN]
MIC (Streptococcus pneumoniae [1]): > 64 µg/mL
MIC (Streptococcus pneumoniae [2]): > 64 µg/mL
MIC (Streptococcus pneumoniae [3]): > 64 µg/mL
MIC (Streptococcus pneumoniae [4]): > 64 µg/mL
MIC (Streptococcus pneumoniae [5]): > 64 µg/mL
MIC (Streptococcus pneumoniae [6]): > 64 µg/mL
MIC (Streptococcus pneumoniae [7]): 0.5 µg/mL (≈ 0.668 µM)
MIC (Streptococcus pneumoniae [8]): 0.004 µg/mL (≈ 0.00535 µM)
MIC (Streptococcus pneumoniae [9]): 0.25 µg/mL (≈ 0.334 µM)
MIC (Streptococcus pneumoniae [10]): 0.5 µg/mL (≈ 0.668 µM)
MIC (Streptococcus pneumoniae [11]): > 64 µg/mL
MIC (Streptococcus pneumoniae [12]): 0.25 µg/mL (≈ 0.334 µM)
MIC (Streptococcus pneumoniae [13]): 0.016 µg/mL (≈ 0.0214 µM)
MIC (Streptococcus pneumoniae [14]): 4 µg/mL (≈ 5.35 µM)
MIC (Streptococcus pneumoniae [15]): 1 µg/mL (≈ 1.34 µM)
MIC (Streptococcus pneumoniae [16]): 0.03 µg/mL (≈ 0.0401 µM)
MIC (Streptococcus pneumoniae [17]): 0.008 µg/mL (≈ 0.0107 µM)
MIC (Streptococcus pneumoniae [18]): 0.016 µg/mL (≈ 0.0214 µM)
MIC (Streptococcus pneumoniae [19]): 16 µg/mL (≈ 21.4 µM)
MIC (Streptococcus pneumoniae [20]): 0.008 µg/mL (≈ 0.0107 µM)
MIC (Streptococcus pneumoniae [21]): 0.016 µg/mL (≈ 0.0214 µM)
MIC (Streptococcus pneumoniae [22]): 2 µg/mL (≈ 2.67 µM)
MIC (Streptococcus pneumoniae [23]): > 64 µg/mL
MIC (Streptococcus pneumoniae [24]): > 64 µg/mL
MIC (Streptococcus pneumoniae [25]): > 64 µg/mL
MIC (Streptococcus pneumoniae [26]): 0.008 µg/mL (≈ 0.0107 µM)
MIC (Streptococcus pneumoniae [27]): 0.016 µg/mL (≈ 0.0214 µM)
MIC (Streptococcus pneumoniae [28]): > 64 µg/mL
MIC (Streptococcus pneumoniae [29]): > 64 µg/mL
MIC (Streptococcus pneumoniae [30]): > 64 µg/mL
MIC (Streptococcus pneumoniae [31]): 8 µg/mL (≈ 10.7 µM)
MIC (Streptococcus pneumoniae [32]): 8 µg/mL (≈ 10.7 µM)
MIC (Streptococcus pneumoniae [33]): 16 µg/mL (≈ 21.4 µM)
MIC (Streptococcus pneumoniae [34]): 64 µg/mL (≈ 85.6 µM)
MIC (Streptococcus pneumoniae [35]): > 64 µg/mL
MIC (Streptococcus pneumoniae [36]): 16 µg/mL (≈ 21.4 µM)
MIC (Streptococcus pneumoniae [37]): 0.5 µg/mL (≈ 0.668 µM)
MIC (Streptococcus pneumoniae [38]): > 64 µg/mL
MIC (Streptococcus pneumoniae [39]): > 64 µg/mL
MIC (Streptococcus pneumoniae [40]): 8 µg/mL (≈ 10.7 µM)
MIC (Streptococcus pneumoniae [41]): 8 µg/mL (≈ 10.7 µM)
MIC (Streptococcus pneumoniae [42]): 16 µg/mL (≈ 21.4 µM)
MIC (Streptococcus pneumoniae [43]): 16 µg/mL (≈ 21.4 µM)
MIC (Streptococcus pneumoniae [44]): 2 µg/mL (≈ 2.67 µM)
MIC (Streptococcus pneumoniae [45]): 32 µg/mL (≈ 42.8 µM)
MIC (Streptococcus pneumoniae [46]): 4 µg/mL (≈ 5.35 µM)
MIC (Streptococcus pneumoniae [47]): 2 µg/mL (≈ 2.67 µM)
MIC (Streptococcus pneumoniae [48]): 8 µg/mL (≈ 10.7 µM)
MIC (Streptococcus pneumoniae [49]): 2 µg/mL (≈ 2.67 µM)
MIC (Streptococcus pneumoniae [50]): 16 µg/mL (≈ 21.4 µM)
